Assay results from ChEMBL document CHEMBL1126298, “New triazine derivatives as potent modulators of multidrug resistance” (1992).

What was measured:
DC3F/AD [1] = assay: Increase in adriamycin uptake in modulator-treated cells relative to untreated cells at a concentration of 10 uM; assay type: functional, Cricetulus griseus
Outline: (§1)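 DC-3F/AD or KB-A1 cells (5 × 10⁶/mL) were incubated at 37 °C for 5 h with 50 μM adriamycin plus modulator (2.5–10 μM range). ADR fluorescence of 10 000 cells was read by flow cytometry at 4 °C with 488 nm argon-laser excitation. The value is the increase in mean fluorescence of treated cells over untreated cells.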

DC3F/AD [2] = assay: Increase in adriamycin uptake in modulator-treated cells relative to untreated cells at a concentration of 5 uM; assay type: functional, Cricetulus griseus; outline: as §1
DC3F/AD [3] = assay: Percent of cell viability remaining after incubating the cells with the modulator alone a concentration of 5 uM; assay type: functional, Cricetulus griseus
Outline: (§2)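 Cells were grown with modulator alone for 4 days under the same conditions as the chemosensitivity assay, and read by MTT. Viability = (absorbance with modulator/absorbance of control cells) × 100. "tox" marks viability below 25%.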

KB [4] = assay: Percent of cell viability remaining after incubating the cells with the modulator alone; assay type: functional, Homo sapiens; parameters: concentration or dose not given beside the values; outline: as §2
KB [5] = assay: Increase in adriamycin uptake in modulator-treated cells relative to untreated KB-A1 cells at a concentration of 5 uM; assay type: functional, Homo sapiens; outline: as §1
KB [6] = assay: In vitro activity in KB-A1 cell line activity expressed as fold reversion (Ratio of IC50(adriamycin alone) / IC50(adriamycin + modulator) at a concentration of 5 uM; assay type: functional, Homo sapiens
Outline: (§3)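 Human epidermoid KB-A1 cells (Pgp-overexpressing) were grown in RPMI 1640 with 10% FCS and 10 mM HEPES (pH 7.4). They were exposed for 4 days to adriamycin (nine graded concentrations, in triplicate) with or without 5 μM modulator. IC50 was read by the MTT assay. Fold reversion = IC50(ADR alone)/IC50(ADR + modulator).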

DC3F/AD [7] = assay: Percent of cell viability remaining after incubating with a 10 uM concentration; assay type: functional, Cricetulus griseus; outline: as §2
DC3F/AD [8] = assay: In vitro activity in DC-3F/AD cell line(Ratio of IC50(actinomycin D alone) / IC50(actinomycin D + modulator) at a concentration of 5 uM
DC3F/AD [9] = assay: In vitro activity in DC-3F/AD cell line Ratio of IC50(actinomycin D alone) / IC50(actinomycin D + modulator) at a concentration of 10 uM
P388 [10] = assay: Antitumor activity of vincristine against P388 leukemia cell line in mice at a dose of 100 mg/kg.; assay type: functional, Mus musculus
P388 [11] = assay: Antitumor activity of vincristine against P388 leukemia cell line in mice at a dose of 50 mg/kg.; assay type: functional, Mus musculus
KB [12] = assay: Compound was evaluated for the in vitro activity in KB-A1 cell line. Activity expressed as fold reversion (Ratio of IC50(adriamycin alone) / IC50(adriamycin + modulator) at a concentration of 5 uM; assay type: functional, Homo sapiens; outline: as §3
P388/VCR = assay: Antitumor activity of vincristine against P388/VCR leukemia in mice at a dose of 50 mg/kg.; assay type: functional, Mus musculus
KB [13] = assay: Compound was evaluated for the in vitro activity in KB-A1 cell line)Activity expressed as fold reversion (Ratio of IC50(adriamycin alone) / IC50(adriamycin + modulator) at a concentration of 5 uM; assay type: functional, Homo sapiens; outline: as §3

SMILES | Increase (DC3F/AD [1]) | Increase (DC3F/AD [2]) | Viability (DC3F/AD [3]) [%] | Viability (KB [4]) [%] | Increase (KB [5]) | Fold reversion (KB [6]) | Viability (DC3F/AD [7]) [%] | Fold reversion (DC3F/AD [8]) | Fold reversion (DC3F/AD [9]) | T/C (P388 [10]) [%] | T/C (P388 [11]) [%] | Fold reversion (KB [12]) | T/C (P388/VCR) [%] | Fold reversion (KB [13])
C=CCNc1nc(NCC=C)nc(N2CCC(N(C)CC3c4ccccc4CCc4ccccc43)CC2)n1 | 21.8 | 17.8 | 70 | 111 | 25.6 | 118 | 69 | 834 | 3035 |  |  |  |  | 
CN(C)c1nc(N(C)C)nc(N2CCC(NCC3c4ccccc4CCc4ccccc43)CC2)n1 | 30.6 | 29.4 | 71 | 28 | 16.4 | 7 | 66 | 187 | 544 |  |  |  |  | 
C=CCNc1nc(NCC=C)nc(N2CCC(NCC3c4ccccc4-c4ccccc43)CC2)n1 | 23.2 | 19.6 | 78 | 42 | 20.6 | 57 | 75 | 170 | 589 |  |  |  |  | 
C=CCNc1nc(NCC=C)nc(N2CCC(NCC3c4ccccc4C=Cc4ccccc43)CC2)n1 | 25.8 | 24.5 | 86 | 31 | 59.2 | 640 |  | 1420 | <25 | 172 | 196 |  |  | 
C=CCNc1nc(NCC=C)nc(N2CCC(NC3CC4c5ccccc5C3c3ccccc34)CC2)n1 (stereo not given) | 35.9 | 32.9 | 98 | 133 | 43.8 | 118 | 102 | 1638 | 4264 |  |  |  |  | 
C=CCNc1nc(NCC=C)nc(N2CCN(C3c4ccccc4CCc4ccccc43)CC2)n1 | 19.3 | 16.9 | 92 | 108 | 11.2 |  | 87 | 309 | 455 |  |  | 36 |  | 
C=CCNc1nc(NCC=C)nc(N2CCC(NCC3c4ccccc4CCCc4ccccc43)CC2)n1 | 21.6 | 22.3 | 105 | 89 | 44.1 | 177 |  | 2951 | <25 | 186 | 173 |  |  | 
C=CCNc1nc(NCC=C)nc(N2CCC(NCC3c4ccccc4NC(=O)c4ccccc43)CC2)n1 (stereo not given) | 41.5 | 2.2 | 106 | 113 | 48.4 | 315 | 100 | 2 | 583 |  |  |  |  | 
C=CCNc1nc(NCC=C)nc(NCC2CCN(C3c4ccccc4CCc4ccccc43)CC2)n1 | 17.4 | 10.1 | 71 | 97 | 1.9 | 10 | 49 | 10 | 46 |  |  |  |  | 
C=CCNc1nc(NC)nc(N2CCC(NCC3c4ccccc4COc4ccccc43)CC2)n1 (stereo not given) | 21.5 | 16.8 | 54 | 107 | 35 | 183 | 75 | 600 | 2203 | 163 | 181 |  | 170 | 
C=CCNc1nc(NCC=C)nc(N2CCN(NCC3c4ccccc4CCc4ccccc43)CC2)n1 | 28.2 | 21.1 | 87 | 96 | 22.8 |  | 81 | 329 | 1159 |  |  |  |  | 93
C=CCNc1nc(NCC=C)nc(NCC(O)CN2CCN(C3c4ccccc4CCc4ccccc43)CC2)n1 (stereo not given) | 27.6 | 24.3 |  |  | 29.2 |  |  | <25 | <25 |  |  | <25 |  | 
